According to ChEMBL document CHEMBL3120102, “Structure-based design, synthesis and biological evaluation of novel anthra[1,2-d]imidazole-6,11-dione homologues as potential antitumor agents” (2013):

Columns and labels:
Format in all cases: functional
[1] = (§1) Cytotoxicity against human Hs578T cells assessed as growth inhibition after 48 hrs by SRB assay; conditions: Hs-578T
Procedure, shortened: (§2)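 NCI 60-cell-line five-dose screen at […]. Drug exposure was 48 h, followed by sulforhodamine B protein staining. GI50, TGI and LC50 were calculated against a time-zero control and untreated plates, with dose–response curves plotted from log10 concentration.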

Hs-578T = experiment: as §1; procedure, shortened: as §2
OVCAR-8 = experiment: Cytotoxicity against human OVCAR8 cells assessed as growth inhibition after 48 hrs by SRB assay
Procedure, shortened: (§3)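 NCI 60-cell-line screen, five-dose stage: each cell line exposed for 48 h to five concentrations spanning five log steps; cellular protein measured by sulforhodamine B colorimetry. A time-zero cell control and plates without drug are used to derive GI50, TGI and LC50 from log-concentration dose-response curves.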

HCT-116 = experiment: Cytotoxicity against human HCT116 cells assessed as growth inhibition after 48 hrs by SRB assay; procedure, shortened: as §2
KM12 = experiment: Cytotoxicity against human KM12 cells assessed as growth inhibition after 48 hrs by SRB assay; procedure, shortened: as §2
T47D = experiment: Cytotoxicity against human T47D cells assessed as growth inhibition after 48 hrs by SRB assay
Procedure, shortened: (§4)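 NCI 60-cell-line screen, two stages. Five-dose testing at […]. Cellular protein measured by sulforhodamine B colorimetry after 48 h drug exposure. A time-zero control and drug-free plates are used to derive GI50, TGI and LC50 from dose-response curves plotted as log10 concentration per cell line.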

MOLT-4 = experiment: Cytotoxicity against human MOLT4 cells assessed as growth inhibition after 48 hrs by SRB assay; procedure, shortened: as §3
RPMI-8226 = experiment: Cytotoxicity against human RPMI8226 cells assessed as growth inhibition after 48 hrs by SRB assay; procedure, shortened: as §3
TK-10 = experiment: Cytotoxicity against human TK10 cells assessed as growth inhibition after 48 hrs by SRB assay; procedure, shortened: as §4
SK-OV-3 = experiment: Cytotoxicity against human SKOV3 cells assessed as growth inhibition after 48 hrs by SRB assay; procedure, shortened: as §3
SF-295 = experiment: Cytotoxicity against human SF295 cells assessed as growth inhibition after 48 hrs by SRB assay; procedure, shortened: as §3
K562 = experiment: Cytotoxicity against human K562 cells assessed as growth inhibition after 48 hrs by SRB assay; procedure, shortened: as §2
CAKI-1 = experiment: Cytotoxicity against human CAKI-1 cells assessed as cell growth at 10 uM after 48 hrs by SRB assay; conditions: CAKI-1, 48 h, read-out: Activity
SNB-75 = experiment: Cytotoxicity against human SNB75 cells assessed as growth inhibition after 48 hrs by SRB assay; procedure, shortened: as §4
UACC-62 = experiment: Cytotoxicity against human UACC62 cells assessed as growth inhibition after 48 hrs by SRB assay; procedure, shortened: as §4
SK-MEL-5 = experiment: Cytotoxicity against human SK-MEL-5 cells assessed as growth inhibition after 48 hrs by SRB assay; procedure, shortened: as §3
SW-620 = experiment: Cytotoxicity against human SW620 cells assessed as growth inhibition after 48 hrs by SRB assay; procedure, shortened: as §4
M14 = experiment: Cytotoxicity against human M14 cells assessed as growth inhibition after 48 hrs by SRB assay; procedure, shortened: as §2
[2] = (§5) Cytotoxicity against human UACC257 cells assessed as growth inhibition after 48 hrs by SRB assay; conditions: UACC-257, 48 h; procedure, shortened: as §4
UACC-257 = experiment: as §5; procedure, shortened: as §4
MDA-MB-231 = experiment: Cytotoxicity against human MDA-MB-231 cells assessed as growth inhibition after 48 hrs by SRB assay; procedure, shortened: as §3
MCF7 = experiment: Cytotoxicity against human MCF7 cells assessed as growth inhibition after 48 hrs by SRB assay; procedure, shortened: as §3
[3] = (§6) Cytotoxicity against human EKVX cells assessed as growth inhibition after 48 hrs by SRB assay; procedure, shortened: as §2
EKVX = experiment: as §6; procedure, shortened: as §2
NCI-H226 = experiment: Cytotoxicity against human NCI-H226 cells assessed as growth inhibition after 48 hrs by SRB assay; procedure, shortened: as §3
SNB-19 = experiment: Cytotoxicity against human SNB19 cells assessed as growth inhibition after 48 hrs by SRB assay; procedure, shortened: as §4
SF-268 = experiment: Cytotoxicity against human SF268 cells assessed as growth inhibition after 48 hrs by SRB assay; procedure, shortened: as §3
HCC 2998 = experiment: Cytotoxicity against human HCC2998 cells assessed as growth inhibition after 48 hrs by SRB assay; procedure, shortened: as §2
OVCAR-3 = experiment: Cytotoxicity against human OVCAR3 cells assessed as cell growth at 10 uM after 48 hrs by SRB assay; conditions: OVCAR-3, 48 h, read-out: Activity
Procedure, shortened: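 First stage of the NCI 60 human tumour cell line screen: a single dose is tested against every line. Cell growth is read as cellular protein by sulforhodamine B colorimetry after 48 h of drug exposure, with reference to a time-zero control and to untreated plates.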

HT-29 = experiment: Cytotoxicity against human HT-29 cells assessed as cell growth at 10 uM after 48 hrs by SRB assay; conditions: HT-29, 48 h, read-out: Activity

SMILES: CCSc1nc2ccc3c(c2[nH]1)C(=O)c1ccccc1C3=O
- GI50 [1]: 5.12 µM
- TGI [1]: > 100 µM
- CC50 ([1]; read-out: LC50 (the source's name)): > 100 µM
- growth inhibition (GI) (Hs-578T): Dose-dependent effect
- growth inhibition (GI) (OVCAR-8): Dose-dependent effect
- GI50 (OVCAR-8; OVCAR-8, 48 h): 15.1 µM
- LC50 (OVCAR-8; OVCAR-8, 48 h): > 100 µM
- TGI (OVCAR-8; OVCAR-8, 48 h): > 100 µM
- growth inhibition (GI) (HCT-116): Dose-dependent effect
- GI50 (HCT-116; HCT-116, 48 h): 5.59 µM
- LC50 (HCT-116; HCT-116, 48 h): > 100 µM
- TGI (HCT-116; HCT-116, 48 h): > 100 µM
- growth inhibition (GI) (KM12): Dose-dependent effect
- GI50 (KM12; KM12, 48 h): 8.43 µM
- TGI (KM12; KM12, 48 h): > 100 µM
- CC50 (KM12; KM12, 48 h, read-out: LC50 (the source's name)): > 100 µM
- GI50 (T47D): 4.21 µM
- LC50 (T47D): > 100 µM
- TGI (T47D): > 100 µM
- growth inhibition (GI) (T47D): Dose-dependent effect
- growth inhibition (GI) (MOLT-4): Dose-dependent effect
- GI50 (MOLT-4; MOLT-4, 48 h): 4.05 µM
- LC50 (50% lethal concentration) (MOLT-4; MOLT-4, 48 h): > 100 µM
- TGI (MOLT-4; MOLT-4, 48 h): > 100 µM
- growth inhibition (GI) (RPMI-8226): Dose-dependent effect
- GI50 (RPMI-8226; RPMI-8226, 48 h): 2.83 µM
- LC50 (concentration causing 50% net cell kill) (RPMI-8226; RPMI-8226, 48 h): > 100 µM
- TGI (RPMI-8226; RPMI-8226, 48 h): > 100 µM
- growth inhibition (GI) (TK-10): Dose-dependent effect
- GI50 (TK-10; TK-10, 48 h): 7.4 µM
- LC50 (TK-10; TK-10, 48 h): > 100 µM
- TGI (TK-10; TK-10, 48 h): > 100 µM
- growth inhibition (GI) (SK-OV-3): Dose-dependent effect
- GI50 (SK-OV-3; SK-OV-3, 48 h): 3.8 µM
- LC50 (concentration killing 50% of cells present at time zero) (SK-OV-3; SK-OV-3, 48 h): > 100 µM
- TGI (SK-OV-3; SK-OV-3, 48 h): > 100 µM
- growth inhibition (GI) (SF-295): Dose-dependent effect
- GI50 (SF-295; SF-295, 48 h): 4.17 µM
- LC50 (SF-295; SF-295, 48 h): > 100 µM
- TGI (SF-295; SF-295, 48 h): 47.4 µM
- growth inhibition (GI) (K562): Dose-dependent effect
- GI50 (K562; K562, 48 h): 13.5 µM
- TGI (K562; K562, 48 h): > 100 µM
- CC50 (K562; K562, 48 h, read-out: LC50 (the source's name)): > 100 µM
- growth at 10 µM (CAKI-1): -8.01%
- growth inhibition (GI) (SNB-75): Dose-dependent effect
- GI50 (SNB-75; SNB-75, 48 h): 10.1 µM
- LC50 (SNB-75; SNB-75, 48 h): > 100 µM
- TGI (SNB-75; SNB-75, 48 h): 84.9 µM
- growth inhibition (GI) (UACC-62): Dose-dependent effect
- GI50 (UACC-62; UACC-62, 48 h): 7.73 µM
- LC50 (UACC-62; UACC-62, 48 h): > 100 µM
- TGI (UACC-62; UACC-62, 48 h): > 100 µM
- growth inhibition (GI) (SK-MEL-5): Dose-dependent effect
- GI50 (SK-MEL-5; SK-MEL-5, 48 h): 33.6 µM
- LC50 (concentration killing 50% of cells relative to time zero) (SK-MEL-5; SK-MEL-5, 48 h): > 100 µM
- TGI (SK-MEL-5; SK-MEL-5, 48 h): > 100 µM
- growth inhibition (GI) (SW-620): Dose-dependent effect
- GI50 (SW-620; SW-620, 48 h): > 100 µM
- LC50 (SW-620; SW-620, 48 h): > 100 µM
- TGI (SW-620; SW-620, 48 h): > 100 µM
- growth inhibition (GI) (M14): Dose-dependent effect
- GI50 (M14; M14, 48 h): 5.62 µM
- LC50 (M14; M14, 48 h): > 100 µM
- TGI (M14; M14, 48 h): > 100 µM
- GI50 [2]: > 100 µM
- LC50 [2]: > 100 µM
- TGI [2]: > 100 µM
- growth inhibition (GI) (UACC-257): Dose-dependent effect
- growth inhibition (GI) (MDA-MB-231): Dose-dependent effect
- GI50 (MDA-MB-231; MDA-MB-231, 48 h): 20.7 µM
- LC50 (MDA-MB-231; MDA-MB-231, 48 h): > 100 µM
- TGI (MDA-MB-231; MDA-MB-231, 48 h): > 100 µM
- growth inhibition (GI) (MCF7): Dose-dependent effect
- GI50 (MCF7; MCF7, 48 h): 4.84 µM
- LC50 (concentration killing 50% of cells) (MCF7; MCF7, 48 h): > 100 µM
- TGI (MCF7; MCF7, 48 h): > 100 µM
- GI50 [3]: 2.13 µM
- LC50 [3]: > 100 µM
- TGI [3]: 29 µM
- growth inhibition (GI) (EKVX): Dose-dependent effect
- growth inhibition (GI) (NCI-H226): Dose-dependent effect
- GI50 (NCI-H226; NCI-H226, 48 h): 14.2 µM
- LC50 (NCI-H226; NCI-H226, 48 h): > 100 µM
- TGI (NCI-H226; NCI-H226, 48 h): > 100 µM
- growth inhibition (GI) (SNB-19): Dose-dependent effect
- GI50 (SNB-19; SNB-19, 48 h): > 100 µM
- LC50 (SNB-19; SNB-19, 48 h): > 100 µM
- TGI (SNB-19; SNB-19, 48 h): > 100 µM
- growth inhibition (GI) (SF-268): Dose-dependent effect
- GI50 (SF-268; SF-268, 48 h): 18.1 µM
- LC50 (concentration killing 50% of cells relative to time zero) (SF-268; SF-268, 48 h): > 100 µM
- TGI (SF-268; SF-268, 48 h): > 100 µM
- growth inhibition (GI) (HCC 2998): Dose-dependent effect
- GI50 (HCC 2998; HCC 2998, 48 h): 12.6 µM
- TGI (HCC 2998; HCC 2998, 48 h): > 100 µM
- CC50 (HCC 2998; HCC 2998, 48 h, read-out: LC50 (the source's name)): > 100 µM
- growth at 10 µM (OVCAR-3): 69.3%
- growth at 10 µM (HT-29): 75.2%
